# Results taken from ChEMBL document CHEMBL1143581, “Cationic chalcone antibiotics. Design, synthesis, and mechanism of action” (2005).
# Experiments:
# Staphylococcus aureus [1] = assay: Minimum inhibitory concentration against Staphylococcus aureus ATCC 33591 (resistant to methicillin); type: functional
# Escherichia coli = assay: Minimum inhibitory concentration against Escherichia coli ATCC 25922; type: functional
# Summary of the method: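 Broth microdilution per NCCLS in Mueller-Hinton medium, run in triplicate, with an added uninoculated compound dilution series in case of precipitation. MIC read as the lowest concentration preventing visible growth; reported values are the mean of three experiments.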
# Enterococcus faecium [2] = assay: Minimum inhibitory concentration against Enterococcus faecium […]; type: functional
# Enterococcus faecium [3] = assay: Minimum inhibitory concentration against Enterococcus faecium 17501 (vancomycin-resistant clinical isolate); type: functional
# [4] = Percent lysis of human erythrocytes after exposed to test compound was measured as hemolysis; type: functional
# Staphylococcus aureus [5] = assay: Effect on bacterial membrane integrity was determined by using SYTO9 green fluorescent […]; type: functional, Bacteria
# Summary of the method: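 Incubated 15 min at 37 °C with agitation, then resuspended to OD600 ~0.4 and stained with BacLight (SYTO-9/propidium iodide) 15 min dark. Excitation 485 nm, emission 530/630 nm; green/red ratio normalized to untreated control.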
SMILES,MIC (Staphylococcus aureus [1]) [µM],MIC (Escherichia coli) [µM],MIC (Enterococcus faecium [2]) [µM],MIC (Enterococcus faecium [3]) [µM],Hemolysis [4] [%],Membrane integrity (Staphylococcus aureus [5]) [%]
Cc1cc(C)cc(-c2ccc(OCCN(C)C)c(/C=C/C(=O)c3ccc(NCCN(C)C)cc3)c2)c1,10,20,20,10,,
COc1ccc(C(=O)/C=C/c2cc(-c3ccccc3C(F)(F)F)ccc2N2CCN(C)CC2)c(F)c1,5,,20,10,,
COc1ccc(C(=O)/C=C/c2cc(-c3cccnc3)ccc2N2CCN(C)CC2)c(F)c1,75,,75,75,,
Cc1cc(C)cc(-c2ccc(OCCN(C)C)c(/C=C/C(=O)c3cccc(OCCN(C)C)c3)c2)c1,5,20,10,10,,
Cc1cc(C)cc(-c2ccc(N3CCN(C)CC3)c(/C=C/C(=O)c3cccc(NCCN(C)C)c3)c2)c1,5,10,5,5,,
O=C(O)c1cn(C2CC2)c2cc(N3CCNCC3)c(F)cc2c1=O [CIPROFLOXACIN],2,,,,0,102
COc1ccc(C(=O)/C=C/c2cc(-c3cc(C)cc(C)c3)ccc2OCC[N+](C)(C)C)c(C[N+](C)(C)C)c1,10,,,,,
CN(C)Cc1ccc(C(=O)/C=C/c2ccc(Cl)cc2Cl)cc1,40,,75,40,,
COc1ccc(C(=O)/C=C/c2cc(C)ccc2OCCN(C)C)c(F)c1,75,,150,150,,
Cc1cc(C)cc(-c2ccc(OCCN(C)C)c(/C=C/C(=O)c3ccccc3NCCN(C)C)c2)c1,10,10,10,10,,
COc1ccc(C(=O)/C=C/c2cc(-c3ccccc3OC)ccc2N2CC[N+](C)(C)CC2)c(F)c1,10,,,,,
Cc1cc(C)cc(-c2ccc(N(C)CCN(C)C)c(/C=C/C(=O)c3cccc(NCCN(C)C)c3)c2)c1,10,20,10,10,,
COc1ccc(C(=O)/C=C/c2cc(-c3cc(C)cc(C)c3)ccc2OCCN(C)C)c(CN(C)C)c1,5,75,5,5,<1,2
COc1ccc(C(=O)/C=C/c2cc(-c3cc(C)cc(C)c3)ccc2OCCN(C)C)c(F)c1,5,,5,5,,
CN(C)CCNc1cccc(C(=O)/C=C/c2cc(-c3ccccc3)ccc2N2CCN(C)CC2)c1,20,20,40,20,,
COc1ccc(C(=O)/C=C/c2cc(-c3ccccc3OC)ccc2OCCN(C)C)c(F)c1,10,,10,10,,
Cc1cc(C)cc(-c2ccc(OCCN(C)C)c(/C=C/C(=O)c3ccccc3CN(C)C)c2)c1,10,75,5,10,,
CN(C)CCNc1ccc(C(=O)/C=C/c2ccc(Cl)cc2)cc1,75,,75,75,,
C=CC(C)(C)c1cc(/C=C/C(=O)c2ccc(O)cc2)c(OC)cc1O [LICOAGROCHACONE A],40,,75,40,100,0
COc1ccc(C(=O)/C=C/c2cc(-c3ccccc3OC)ccc2N2CCN(C)CC2)c(F)c1,10,,20,10,80,0
CN(C)CCNc1ccc(C(=O)/C=C/c2ccc(Oc3ccccc3)cc2)cc1,20,,5,20,,
Cc1cc(C)cc(-c2ccc(OCCN(C)C)c(/C=C/C(=O)c3cccc(NCCN(C)C)c3)c2)c1,5,20,10,10,,

SMILES,MIC (Staphylococcus aureus [1]) [µM],MIC (Escherichia coli) [µM],MIC (Enterococcus faecium [2]) [µM],MIC (Enterococcus faecium [3]) [µM],Hemolysis [4] [%],Membrane integrity (Staphylococcus aureus [5]) [%]
CN(C)CCNc1ccc(C(=O)/C=C/c2cccc(Oc3ccccc3)c2)cc1,20,,5,20,,
CN(C)CCNc1cccc(C(=O)/C=C/c2ccc(-c3ccccc3)cc2N2CCN(C)CC2)c1,20,40,40,40,,
CN(C)CCOc1ccc(C(=O)/C=C/c2ccc(Cl)cc2Cl)cc1,40,,40,40,100,0
Cc1cc(C)cc(-c2ccc(OCCN(C)C)c(/C=C/C(=O)c3ccc(OCCN(C)C)cc3)c2)c1,10,40,20,10,,
CN(C)CCNc1ccccc1C(=O)/C=C/c1ccc(Cl)cc1Cl,40,,75,40,,
CN(C)CCNc1cccc(C(=O)/C=C/c2cc(-c3ccccc3)cc(N3CCN(C)CC3)c2)c1,20,75,40,40,,
COc1ccc(C(=O)/C=C/c2cc(C(C)(C)C)ccc2OCCN(C)C)c(F)c1,10,,20,20,,
CN(C)CCNc1ccc(C(=O)/C=C/c2ccc(Cl)cc2Cl)cc1,40,,40,40,,
COc1ccc(C(=O)/C=C/c2cc(-c3ccccc3)ccc2OCCN(C)C)c(F)c1,5,,10,10,,
Cc1cc(C)cc(-c2ccc(OCCN(C)C)c(/C=C/C(=O)c3cccc(CN(C)C)c3)c2)c1,10,40,10,10,,
COc1ccc(C(=O)/C=C/c2ccccc2OCCN(C)C)c(F)c1,300,,300,300,,
Cc1cc(C)cc(-c2ccc(OCCN(C)C)c(/C=C/C(=O)c3ccc(CN(C)C)cc3)c2)c1,5,20,20,10,,
COc1ccc(C(=O)/C=C/c2cc(-c3ccccc3OC)ccc2N2CCCN(C)CC2)c(F)c1,10,,20,10,,
COc1ccc(C(=O)/C=C/c2cc(-c3ccccc3)ccc2CN(C)C)c(F)c1,150,,150,150,,
Cc1cc(C)cc(-c2ccc(OCCN(C)C)c(/C=C/C(=O)c3ccccc3OCCN(C)C)c2)c1,10,40,10,10,,
CN(C)CCNc1ccc(/C=C/C(=O)c2ccc(Oc3ccccc3)cc2)cc1,20,,10,20,,
CN(C)CCNc1cccc(C(=O)/C=C/c2ccc(Cl)cc2Cl)c1,40,,40,40,,
COc1ccc(C(=O)/C=C/c2cc(-c3cc(C)cc(C)c3)ccc2OCCN(C)C)cc1CN(C)C,20,40,20,20,,
C[N+](C)(C)CCOc1ccc(C(=O)/C=C/c2ccc(Cl)cc2Cl)cc1,40,,,,,
CCCCN(CCCC)c1ccc(/C=C/C(=O)c2ccc(NCCN(C)C)cc2)cc1,10,,10,10,,
COc1ccc(C(=O)/C=C/c2cc(-c3cccc(C(F)(F)F)c3)ccc2N2CCN(C)CC2)c(F)c1,5,,10,5,,
Cc1cc(C)cc(-c2ccc(N3CCNCC3)c(/C=C/C(=O)c3cccc(NCCN(C)C)c3)c2)c1,2,5,5,5,0,3
